Drawing on ChEMBL document CHEMBL1121845, “Synthesis and antitumor activity of cysteinyl-3,4-dihydroxyphenylalanines and related compounds” (1981), this text covers inhibition, T/C and Weight change for 16 compounds.

The subject of assay [1] is Don. Kind of assay: Growth inhibition of Don-6 cell lines at 1.0 mM concentration. The assay is classed as functional. The note with it: Cricetulus griseus. A digest of the protocol: (§1)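 YT-nu (human neuroblastoma) or Don-6 (Chinese hamster fibroblast) cells in McCoy's 5A with 15% FCS, attached 24 h. Washed, then exposed 1 h at 37 °C to drug at 1 or 0.1 mM in Hanks' BSS. Grown 48 h more in medium, trypsinized and Coulter-counted. % growth inhibition relative to parallel drug-free controls.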

The subject of assay [2] is YT-NU. Put plainly: Growth inhibition of YT-nu cell lines at 1.0 mM concentration. The assay is classed as functional. The conditions noted are these: Homo sapiens. In outline:
as §1

Assay [3] deals with YT-nu neuroblastoma (Homo sapiens). Put plainly: Compound was tested for growth inhibition of YT-nu cell lines at 0.1 mM concentration.
Assay [4] relates to Don-6 fibroblast (Cricetulus griseus). Kind of assay: Compound was tested for growth inhibition of Don-6 cell lines at 0.1 mM concentration.
The subject of assay [5] is Mus musculus. Kind of assay: Compound was tested for antitumor activity against the L1210 leukemia in mice at dose of 500(mg/kg)/day intraperitoneally per day. The assay is classed as functional. A digest of the protocol:
(§2)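 L1210 leukemia: young C57BL/6 × DBA/2 F1 male mice, about 20 g, 10 per group, inoculated ip with 1 × 10^6 leukemia cells on day 0. Drug given in 0.9% NaCl ip once daily for 7 days starting day 1. Read-out is %T/C = median survival time of treated/control × 100; weight change averaged between days 1 and 5.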

Assay [6] concerns Mus musculus. Put plainly: Compound was tested for antitumor activity against the L1210 leukemia in mice at dose of 1000 mg/kg/day intraperitoneally per day. The conditions noted are these: route intraperitoneal. The format is functional.
Assay [7] concerns Mus musculus. Put plainly: Compound was tested for antitumor activity against the B-16 melanoma in mice at dose of 1000 mg/kg/day intraperitoneally per day. The assay is classed as functional. The conditions noted are these: route intraperitoneal.
Assay [8] relates to Mus musculus. Put plainly: Compound was tested for antitumor activity against the B-16 melanoma in mice at dose of 500(mg/kg)/day intraperitoneally per day. The assay is classed as functional. In outline: (§3)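 B-16 melanoma: young C57BL/6 × DBA/2 F1 male mice, about 20 g, 10 per group, inoculated ip with 5 × 10^6 melanoma cells on day 0. Drug given in 0.9% NaCl ip once daily for 12 days starting day 1. Read-out is %T/C = median survival time of treated/control × 100; weight change averaged between days 1 and 5.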

Assay [9] deals with Mus musculus. Kind of assay: Compound was tested for antitumor activity against the L1210 leukemia in mice at dose of 500 mg/kg intraperitoneally per day. The assay is classed as functional. The conditions noted are these: route intraperitoneal. A digest of the protocol:
as §2

Assay [10] relates to Don. Kind of assay: Compound was tested for growth inhibition of Don-6 cell lines at 0.1 mM concentration. The assay is classed as functional. The note with it: Cricetulus griseus. In outline: as §1
Assay [11] has as its system Mus musculus. Put plainly: Compound was tested for antitumor activity against the L1210 leukemia in mice at dose of 400(mg/kg)/day intraperitoneally per day. The format is functional. A digest of the protocol:
as §2

Assay [12] concerns Mus musculus. Put plainly: Compound was tested for antitumor activity against the L1210 leukemia in mice at dose of 800(mg/kg)/day intraperitoneally per day. The assay is classed as functional. A digest of the protocol: as §2
Assay [13] deals with Mus musculus. Kind of assay: Compound was tested for antitumor activity against the B-16 melanoma in mice at dose of 400(mg/kg)/day intraperitoneally per day. The format is functional. A digest of the protocol: as §3
For assay [14], the system named is Mus musculus. Kind of assay: Compound was tested for antitumor activity against the B-16 melanoma in mice at dose of 800(mg/kg)/day intraperitoneally per day. The format is functional. A digest of the protocol:
as §3

Assay [15] relates to YT-NU. Put plainly: Compound was tested for growth inhibition of YT-nu cell lines at 0.1 mM concentration. The assay is classed as functional. The conditions noted are these: Homo sapiens. In outline:
as §1

Assay [16] deals with Mus musculus. Put plainly: Compound was tested for antitumor activity against the L1210 leukemia in mice at dose of 300(mg/kg)/day intraperitoneally per day. The format is functional. A digest of the protocol: as §2
For assay [17], the system named is Mus musculus. Kind of assay: Compound was tested for antitumor activity against the B-16 melanoma in mice at dose of 300(mg/kg)/day intraperitoneally per day. The format is functional. In outline: as §3
Assay [18] has as its system Mus musculus. Put plainly: Compound was tested for antitumor activity against the L1210 leukemia in mice at dose of 100(mg/kg)/day intraperitoneally per day. The assay is classed as functional. In outline:
(§4)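 Male C57BL/6 × DBA/2 F1 mice, about 20 g, 10 per group, inoculated ip with 1 × 10^6 L1210 cells on day 0. From day 1, drug in 0.9% NaCl given ip once daily for 7 days. Weight change recorded between days 1 and 5. Activity expressed as %T/C = median survival time of treated over control × 100.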

The test system of assay [19] is Mus musculus. Put plainly: Compound was tested for antitumor activity against the B-16 melanoma in mice at dose of 100(mg/kg)/day intraperitoneally per day. The format is functional. In outline: as §3
The subject of assay [20] is Mus musculus. Put plainly: Compound was tested for antitumor activity against the L1210 leukemia in mice at dose of 250 mg/kg intraperitoneally per day. The format is functional. The note with it: route intraperitoneal. A digest of the protocol: as §2
Assay [21] relates to Mus musculus. Put plainly: Compound was tested for antitumor activity against the L1210 leukemia in mice at dose of 150(mg/kg)/day intraperitoneally per day. The format is functional. In outline:
as §4

The term inhibition denotes the percentage by which the read-out fell short of the control. The term T/C denotes the ratio of treated to control.

Take `NC(CSc1ccccc1O)C(=O)O` (centres undefined): the inhibition at 1000 µM worked out at 5% in assay [1] and 51% in [2].

Consider `Cc1ccc(O)c(O)c1`, for which the figures for the inhibition at 1000 µM in assay [1] and in assay [2] were 76% and 93%, respectively. Besides, the values for the inhibition at 100 µM in assay [3] and in [4] were 48% and 33%, respectively.

Take `NC(CSc1cc(CC(N)C(=O)O)cc(O)c1O)C(=O)O` (centres undefined): the inhibition at 1000 µM in [1] is 11%; in assay [2], 59%. Also, the T/C in [5] was determined as 131%; in assay [6], 150%; in assay [7], 127%; in assay [8], 108%. Also, the Weight change came out at 1.7 g in [6], 2.1 g in [7], 2.6 g in assay [8] and 1.7 g in assay [9].

`NC(CSc1nc(CC(N)C(=O)O)c[nH]1)C(=O)O` (centres undefined): the inhibition at 1000 µM is 0% in assay [1] and 7% in assay [2].

As to `NC(CSc1cc(O)c(O)cc1CC(N)C(=O)O)C(=O)O` (centres undefined), the inhibition at 1000 µM in assay [1] came to 41%; in [2], 61%.

Consider `Cc1cc(O)c(O)c(SCC(N)C(=O)O)c1` (centres undefined), for which the inhibition at 100 µM in assay [10] was 25%; in assay [15], 44%. In addition, the values for the inhibition at 1000 µM in assay [1] and in assay [2] were 82% and 84%, respectively. Further, the T/C in [11] is 143%; in assay [12], 143%; in assay [13] it was 100%; in assay [14], 126%. In addition, the Weight change was 1.6 g in assay [11], 0.5 g in assay [12], 0.7 g in assay [13] and -0.4 g in assay [14].

For `NC(CSc1ccc(SCC(N)C(=O)O)c(O)c1O)C(=O)O` (centres undefined), the inhibition at 1000 µM came to 30% in [1] and 40% in assay [2].

`NC(CSc1ccc(O)c(O)c1)C(=O)O` (centres undefined): the inhibition at 100 µM in assay [10] amounted to 69%; in assay [15], 71%. The inhibition at 1000 µM in [1] stood at 81%; in assay [2], 76%. The T/C stood at 150% in assay [5]; 138% in assay [16]; 114% in assay [17]; 95% in [8]; 113% in assay [18]; 109% in assay [19]. Also, the Weight change in [5] is recorded as -1 g; in assay [16] it was 0.5 g; in assay [17], -1.3 g; in assay [8], -1.5 g; in assay [18], 1.4 g; in assay [19], 1.8 g.

As to `NC(CSc1c(CC(N)C(=O)O)ccc(O)c1O)C(=O)O` (centres undefined), the inhibition at 1000 µM in assay [1] is 0%; in assay [2] it was 35%.

Turning to `NC(CSc1ccc(O)cc1)C(=O)O` (centres undefined), the inhibition at 1000 µM in [1] worked out at 5%. In [20], the T/C amounted to 100% and the Weight change was determined as 3 g. Also, the inhibition at 1000 µM in [2] was 36%.

Take `NC(CSc1cc(CC(N)C(=O)O)c(SCC(N)C(=O)O)c(O)c1O)C(=O)O` (centres undefined): the inhibition at 1000 µM worked out at 44% in assay [1] and 56% in assay [2].

As for `NC(CSc1cc(CC(N)C(=O)O)ccc1O)C(=O)O` (centres undefined), the inhibition at 1000 µM amounted to 5% in assay [1] and 7% in [2].

On to `NC(CSc1cccc(O)c1O)C(=O)O` (centres undefined), for which the inhibition at 1000 µM in assay [1] worked out at 32%; in assay [2], 20%.

With `Cl.Cl.NCCSc1cc(CCN)cc(O)c1O`, the inhibition at 1000 µM in assay [1] is 83%; in assay [2] it was 65%. Further, the T/C worked out at 88% in assay [21] and 100% in assay [18]. For the same compound, the Weight change is given as -2.1 g in assay [21] and 1.1 g in [18]. The inhibition at 100 µM in [3] turned out to be 48%; in [4] it was 73%.

As for `NCCc1ccc(O)c(O)c1` [DOPAMINE], the inhibition at 1000 µM in assay [1] was determined as 30%; in [2], 40%.

Regarding `N[C@@H](Cc1ccc(O)c(O)c1)C(=O)O` [LEVODOPA], the results for the inhibition at 1000 µM in [1] and in assay [2] were 6% and 24%, respectively.
